These results are taken from ChEMBL document CHEMBL1949596, “Chromophenazines from the terrestrial Streptomyces sp. Ank 315” (2012).

Calls of active or inactive are those of the source. The calls are words filed in the database; no cut-off is given here.

Test [1] concerns Staphylococcus aureus. Description: Antimicrobial activity against Staphylococcus aureus by agar diffusion method. Type of test: functional, organism-based. In outline:
(§1)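 Pure compounds applied to paper disks at 40 μg/disk and tested by agar diffusion against Bacillus subtilis, Escherichia coli, Staphylococcus aureus and the fungus Mucor miehei (Tü284). Activity was read from the agar plates.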
A general note: Agar diffusion results depend on both activity and mobility in agar.

The subject of test [2] is Rhizomucor miehei. Description: Antimicrobial activity against Mucor miehei by agar diffusion method. In kind it is functional. The essentials: as §1
For test [3], the system named is Escherichia coli. Description: Antimicrobial activity against Escherichia coli by agar diffusion method. Type of test: functional. In outline:
as §1

The test system of test [4] is Bacillus subtilis. Description: Antimicrobial activity against Bacillus subtilis by agar diffusion method. In kind it is functional. In outline:
as §1

For the compound `CC(C)=CCc1cc(=O)cc2n(C)c3cccc(C(=O)O)c3nc1-2`, the result in test [1], in test [2], in test [3] and in test [4] was inactive.
For `CC(C)=CCn1c2cc(=O)c3cc(C)ccc3c-2nc2c(C(=O)O)cccc21`, the outcome in test [1], in test [2], in test [3] and in test [4] was inactive.
Turning to `CC(C)=CCN1c2ccccc2Nc2c(C(=O)O)cc(C(=O)c3ccccc3)cc21` [CHROMOPHENAZINE D], the “inhibition zone (IZ)” value in test [2], in test [3] and in test [4] was 10 mm each time.
Consider `CC(C)=CCn1c2cc(=O)ccc-2nc2c(C(N)=O)cccc21`, for which the outcome in test [1], in test [2], in test [3] and in test [4] was inactive.
On to `CC(C)=CCN1c2cc(C(=O)c3ccccc3)ccc2Nc2c(C(N)=O)cc(C(=O)c3ccccc3)cc21`, for which the outcome in test [1], in test [2], in test [3] and in test [4] was inactive.
As to `CC(C)=CCn1c2cc(=O)c3cc(C)ccc3c-2nc2ccccc21`, the outcome in test [1], in test [2], in test [3] and in test [4] was inactive.
